{"source": "ChEMBL document CHEMBL1131051", "about": "“Novel combretastatin analogues effective against murine solid tumors: design and structure-activity relationships” (J Med Chem, 1998)", "key": {"Colon 26 [1]": {"tested_on": "Colon 26", "assay": "Antitumor activity at dose 5 mg/kg in murine colon26 cells", "assay_type": "functional, Mus musculus"}, "Tubulin": {"target": "Tubulin (Bos taurus, UniProt Q6B856+Q862L2+Q862F3)", "assay": "Inhibitory activity against tubulin polymerization", "assay_type": "protein assay", "procedure,_shortened": "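Tubulin polymerization was started with GTP. It was followed turbidimetrically at 350 nm at 37 °C, and extent was read after 20 min incubation. IC50 was determined graphically, averaging three independent assays.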"}, "Colon 26 [2]": {"tested_on": "Colon 26", "assay": "Growth inhibition of colon 26 adenocarcinoma cells by 50 %.", "assay_type": "functional, cell-based", "conditions": "Mus musculus", "procedure,_shortened": "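Murine Colon 26 adenocarcinoma cells were kept in RPMI-1640 with 10% FBS. Cells were seeded at 1×10^5 cells/ml in 96-well plates and held 24 h at 37 °C in CO2. They were then exposed to a range of compound concentrations for 48 h, and viable cells were counted by MTT dye reduction. IC50 is the mean of three independent assays.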"}, "Colon 26 [3]": {"tested_on": "Colon 26", "assay": "(§1) Antitumor activity at dose 40 mg/kg in colon26 cells", "assay_type": "functional, Mus musculus", "procedure,_shortened": "(§2)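 Tumor fragments (5 mg) implanted sc on day 0: Colon 26 into CD2F1 mice, Colon 38 or 3LL into BD2F1 mice, HCT-15 into ICR nu/nu mice. Dosing iv on days 7, 11 and 15. On day 21, two caliper diameters were measured; tumor weight = length × width²/2. IR (%) = (1 − T/C) × 100, from mean treated versus control tumor weights.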"}, "[4]": {"assay": "as §1", "assay_type": "functional, Mus musculus", "procedure,_shortened": "as §2"}, "HCT-15 [5]": {"tested_on": "HCT-15", "assay": "Antitumor activity at dose 40 mg/kg in HCT-15 cells", "assay_type": "functional, Mus musculus", "procedure,_shortened": "as §2"}, "MC-38 [6]": {"tested_on": "MC-38", "assay": "Antitumor activity at dose 10 mg/kg in colon38 cells", "assay_type": "functional, Mus musculus", "procedure,_shortened": "as §2"}, "[7]": {"tested_on": "Lewis lung carcinoma cell line", "assay": "Antitumor activity at dose 40 mg/kg in Lewis lung carcinoma cells (3LL) cells", "assay_type": "functional, Mus musculus", "procedure,_shortened": "as §2"}, "MC-38 [8]": {"tested_on": "MC-38", "assay": "Antitumor activity at dose 10 mg/kg in Murine colon38 cells", "assay_type": "functional, Mus musculus", "procedure,_shortened": "as §2"}, "Colon 26 [9]": {"tested_on": "Colon 26", "assay": "Antitumor activity at dose 10 mg/kg in murine colon26 cells", "assay_type": "functional, Mus musculus", "procedure,_shortened": "as §2"}, "HCT-15 [10]": {"tested_on": "HCT-15", "assay": "Antitumor activity at dose 10 mg/kg in HCT-15 cells", "assay_type": "functional, Mus musculus", "procedure,_shortened": "as §2"}, "Colon 26 [11]": {"tested_on": "Colon 26", "assay": "Antitumor activity at dose 160 mg/kg in murine colon26 cells", "assay_type": "functional, Mus musculus"}}}
{"smiles": "COc1cc(/C(C#N)=C\\c2ccc(C)c(N)c2)cc(OC)c1OC.Cl", "values": [{"measurement": "IR", "setting": "Colon 26 [1]", "value": 11, "unit": "%"}]}
{"smiles": "COc1ccc(/C=C(/C#N)c2ccccc2)cc1N", "values": [{"measurement": "IC50", "setting": "Tubulin", "value": 8000, "unit": "nM"}, {"measurement": "IC50", "setting": "Colon 26 [2]", "value": 36, "unit": "nM"}]}
{"smiles": "COc1ccc(/C=C(/C#N)c2cc(OC)c(OC)c(OC)c2)cc1O", "values": [{"measurement": "IC50", "setting": "Tubulin", "value": 5000, "unit": "nM"}, {"measurement": "IC50", "setting": "Colon 26 [2]", "value": 23.5, "unit": "nM"}]}
{"smiles": "COc1ccc(CC(C#N)c2cc(OC)c(OC)c(OC)c2)cn1", "note": "(stereo unspecified)", "values": [{"measurement": "IC50", "setting": "Tubulin", "value": "> 20000", "unit": "nM"}, {"measurement": "IC50", "setting": "Colon 26 [2]", "value": "> 3000", "unit": "nM"}]}
{"smiles": "COc1cc(/C(C#N)=C\\c2ccc(Cl)c(N)c2)cc(OC)c1OC", "values": [{"measurement": "IC50", "setting": "Tubulin", "value": 6000, "unit": "nM"}, {"measurement": "IC50", "setting": "Colon 26 [2]", "value": 58.1, "unit": "nM"}]}
{"smiles": "COc1ccc(/C=C(/C#N)c2ccc(OC)c(OC)c2)cc1N", "values": [{"measurement": "IC50", "setting": "Tubulin", "value": 7000, "unit": "nM"}, {"measurement": "IC50", "setting": "Colon 26 [2]", "value": 8.1, "unit": "nM"}]}
{"smiles": "COc1cc(/C=C\\c2ccc(Cl)c(N)c2)cc(OC)c1OC", "values": [{"measurement": "IC50", "setting": "Tubulin", "value": 3000, "unit": "nM"}, {"measurement": "IC50", "setting": "Colon 26 [2]", "value": 68.9, "unit": "nM"}]}
{"smiles": "COc1ccc(/C=C(/C#N)c2cc(OC)c(OC)c(OC)c2)cc1[N+](=O)[O-]", "values": [{"measurement": "IC50", "setting": "Tubulin", "value": 5000, "unit": "nM"}, {"measurement": "IC50", "setting": "Colon 26 [2]", "value": 135, "unit": "nM"}]}
{"smiles": "COc1ccc(/C=C(/C#N)c2cc(OC)c(OC)c(OC)c2)cc1N", "values": [{"measurement": "IC50", "setting": "Tubulin", "value": 10000, "unit": "nM"}, {"measurement": "IC50", "setting": "Colon 26 [2]", "value": 5.9, "unit": "nM"}]}
{"smiles": "COc1ccc(/C=C\\c2cc(OC)c(OC)c(OC)c2)cc1N.Cl", "values": [{"measurement": "IR", "setting": "Colon 26 [3]", "value": 69, "unit": "%"}, {"measurement": "IR", "setting": "[4]", "value": 62, "unit": "%"}, {"measurement": "IR", "setting": "HCT-15 [5]", "value": 53, "unit": "%"}, {"measurement": "IR", "setting": "MC-38 [6]", "value": 72, "unit": "%"}, {"measurement": "IR", "setting": "[7]", "value": 65, "unit": "%"}]}
{"smiles": "COc1ccc(/C=C(/C(N)=O)c2cc(OC)c(OC)c(OC)c2)cc1N", "values": [{"measurement": "IC50", "setting": "Tubulin", "value": 3000, "unit": "nM"}, {"measurement": "IC50", "setting": "Colon 26 [2]", "value": 195, "unit": "nM"}]}
{"smiles": "COc1ccc(/C=C(/C#N)c2cc(OC)c(OC)c(OC)c2)cc1N.Cl", "values": [{"measurement": "IR", "setting": "MC-38 [8]", "value": 75, "unit": "%"}, {"measurement": "IR", "setting": "Colon 26 [9]", "value": 77, "unit": "%"}, {"measurement": "IR", "setting": "[7]", "value": 59, "unit": "%"}, {"measurement": "IR", "setting": "HCT-15 [10]", "value": 28, "unit": "%"}]}
{"smiles": "COc1ccc(/C=C\\c2cc(OC)c(OC)c(OC)c2)cc1N", "values": [{"measurement": "IC50", "setting": "Colon 26 [2]", "value": 5.1, "unit": "nM"}]}
{"smiles": "COc1cc(/C(C#N)=C/c2ccc(C)c(N)c2)cc(OC)c1OC", "values": [{"measurement": "IC50", "setting": "Tubulin", "value": "> 20000", "unit": "nM"}, {"measurement": "IC50", "setting": "Colon 26 [2]", "value": 722, "unit": "nM"}]}
{"smiles": "COc1cc(/C(C#N)=C\\c2ccc(Cl)c(N)c2)cc(OC)c1OC.Cl", "values": [{"measurement": "IR", "setting": "Colon 26 [1]", "value": -23, "unit": "%"}]}
{"smiles": "COc1ccc(/C=C(/C[N+](C)(C)C)c2cc(OC)c(OC)c(OC)c2)cc1.[I-]", "values": [{"measurement": "IC50", "setting": "Tubulin", "value": "> 20000", "unit": "nM"}, {"measurement": "IC50", "setting": "Colon 26 [2]", "value": "> 3000", "unit": "nM"}]}
{"smiles": "COc1ccc(/C=C(/C#N)c2cc(OC)c(OC)c(OC)c2)cc1NC(C)=O", "values": [{"measurement": "IC50", "setting": "Tubulin", "value": 10000, "unit": "nM"}, {"measurement": "IC50", "setting": "Colon 26 [2]", "value": 18.3, "unit": "nM"}]}
{"smiles": "COc1ccc(/C=C(/C#N)c2cc(OC)c(OC)c(OC)c2)cc1", "values": [{"measurement": "IC50", "setting": "Tubulin", "value": 6000, "unit": "nM"}, {"measurement": "IC50", "setting": "Colon 26 [2]", "value": 18, "unit": "nM"}]}
{"smiles": "COc1cc(/C=C\\c2ccc(C)c(N)c2)cc(OC)c1OC.Cl", "values": [{"measurement": "IR", "setting": "Colon 26 [3]", "value": 62, "unit": "%"}]}
{"smiles": "COc1ccc(/C=C(\\C#N)c2cc(OC)c(OC)c(OC)c2)cc1", "values": [{"measurement": "IC50", "setting": "Tubulin", "value": "> 20000", "unit": "nM"}, {"measurement": "IC50", "setting": "Colon 26 [2]", "value": 63.7, "unit": "nM"}]}
{"smiles": "COc1ccc(/C=C(/C=O)c2cc(OC)c(OC)c(OC)c2)cc1", "values": [{"measurement": "IC50", "setting": "Tubulin", "value": 4000, "unit": "nM"}, {"measurement": "IC50", "setting": "Colon 26 [2]", "value": 213, "unit": "nM"}]}
{"smiles": "COc1ccc(/C=C(/C#N)c2cc(OC)c(OC)c(OC)c2)cn1", "values": [{"measurement": "IC50", "setting": "Tubulin", "value": "> 20000", "unit": "nM"}, {"measurement": "IC50", "setting": "Colon 26 [2]", "value": 2370, "unit": "nM"}]}
{"smiles": "COc1ccc(CC(C#N)c2cc(OC)c(OC)c(OC)c2)cc1N", "note": "(stereo unspecified)", "values": [{"measurement": "IC50", "setting": "Tubulin", "value": 7000, "unit": "nM"}, {"measurement": "IC50", "setting": "Colon 26 [2]", "value": 22.5, "unit": "nM"}]}
{"smiles": "COc1ccc(/C(=C\\c2cc(OC)c(OC)c(OC)c2)C(N)=O)cc1N", "values": [{"measurement": "IC50", "setting": "Colon 26 [2]", "value": 223, "unit": "nM"}]}
{"smiles": "COc1ccc(/C=C(\\C#N)c2cc(OC)c(OC)c(OC)c2)cc1[N+](=O)[O-]", "values": [{"measurement": "IC50", "setting": "Tubulin", "value": "> 20000", "unit": "nM"}, {"measurement": "IC50", "setting": "Colon 26 [2]", "value": "> 3000", "unit": "nM"}]}
{"smiles": "COc1ccc(/C=C\\c2cc(OC)c(OC)c(OC)c2)cc1O", "note": "[COMBRETASTATIN A4]", "values": [{"measurement": "IR", "setting": "Colon 26 [11]", "value": 31, "unit": "%"}, {"measurement": "IC50", "setting": "Colon 26 [2]", "value": 18, "unit": "nM"}]}
{"smiles": "COc1ccc(/C(C#N)=C\\c2ccc(OC)c(N)c2)cc1", "values": [{"measurement": "IC50", "setting": "Tubulin", "value": 9000, "unit": "nM"}, {"measurement": "IC50", "setting": "Colon 26 [2]", "value": 1430, "unit": "nM"}]}
{"smiles": "COc1ccc(/C=C(/CN)c2cc(OC)c(OC)c(OC)c2)cc1", "values": [{"measurement": "IC50", "setting": "Tubulin", "value": "> 20000", "unit": "nM"}, {"measurement": "IC50", "setting": "Colon 26 [2]", "value": "> 3000", "unit": "nM"}]}
{"smiles": "COc1cc(/C(C#N)=C\\c2ccc(C)c(N)c2)cc(OC)c1OC", "values": [{"measurement": "IC50", "setting": "Tubulin", "value": 10000, "unit": "nM"}, {"measurement": "IC50", "setting": "Colon 26 [2]", "value": 61.7, "unit": "nM"}]}
{"smiles": "COc1ccc(/C=C(\\C#N)c2cc(OC)c(OC)c(OC)c2)cc1N", "values": [{"measurement": "IC50", "setting": "Tubulin", "value": "> 20000", "unit": "nM"}, {"measurement": "IC50", "setting": "Colon 26 [2]", "value": 12.6, "unit": "nM"}]}
{"smiles": "COc1ccc(/C=C(/CO)c2cc(OC)c(OC)c(OC)c2)cc1", "values": [{"measurement": "IC50", "setting": "Tubulin", "value": "> 20000", "unit": "nM"}, {"measurement": "IC50", "setting": "Colon 26 [2]", "value": 363, "unit": "nM"}]}
{"smiles": "COc1ccc(/C(C#N)=C\\c2cc(OC)c(OC)c(OC)c2)cc1N", "values": [{"measurement": "IC50", "setting": "Tubulin", "value": 5000, "unit": "nM"}, {"measurement": "IC50", "setting": "Colon 26 [2]", "value": 235, "unit": "nM"}]}
{"smiles": "COc1cc(/C=C\\c2ccc(C)c(N)c2)cc(OC)c1OC", "values": [{"measurement": "IC50", "setting": "Tubulin", "value": 4000, "unit": "nM"}, {"measurement": "IC50", "setting": "Colon 26 [2]", "value": 43.5, "unit": "nM"}]}
